In ChEMBL document CHEMBL3259728, “Design, synthesis and biological evaluation of some novel substituted quinazolines as antitumor agents” (2014):

Assays:
Format in all cases: functional
LOX IMVI = assay: Cytotoxicity against human LOXIMVI cells after 48 hrs by SRB assay
How it was run: (§1)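 NCI 60-cell-line panel of human tumour lines from nine cancer types. Continuous 48 h exposure at five 10-fold dilutions from 10^-4 to 10^-8 M, with 5-FU as positive control. SRB protein stain read spectrophotometrically at time zero, untreated control and each concentration. GI50, TGI and LC50 were derived from the [(Ti−Tz)/(C−Tz)]×100 growth relations, and out-of-range values are given as > or < the tested limits.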

[1] = Growth inhibition of human EKVX cells assessed as cell growth at 10^-5 M after 48 hrs by SRB assay; conditions: read-out: Activity
SNB-75 = assay: Growth inhibition of human SNB75 cells assessed as cell growth at 10^-8 M after 48 hrs by SRB assay; conditions: SNB-75, 48 h, read-out: Activity
[2] = Growth inhibition of human MOLT4 cells assessed as cell growth at 10^-4 M after 48 hrs by SRB assay; conditions: MOLT-4, 48 h, read-out: Activity
[3] = Cytotoxicity against human EKVX cells after 48 hrs by SRB assay; how it was run: as §1
SN12C = assay: Growth inhibition of human SN12C cells assessed as cell growth at 10^-7 M after 48 hrs by SRB assay; conditions: read-out: Activity
[4] = Growth inhibition of human UACC257 cells assessed as cell growth at 10^-5 M after 48 hrs by SRB assay; conditions: UACC-257, 48 h, read-out: Activity
IGROV-1 = assay: Growth inhibition of human IGROV1 cells assessed as cell growth at 10^-5 M after 48 hrs by SRB assay; conditions: IGROV-1, 48 h, read-out: Activity
MDA-MB-231 [5] = assay: Growth inhibition of human MDA-MB-231 cells assessed as cell growth at 10^-7 M after 48 hrs by SRB assay; conditions: MDA-MB-231, 48 h, read-out: Activity
SW-620 [6] = assay: Cytotoxicity against human SW620 cells after 48 hrs by SRB assay; conditions: SW-620, 48 h; how it was run: as §1
[7] = Growth inhibition of human NCI-ADR-RES cells assessed as cell growth at 10^-7 M after 48 hrs by SRB assay; conditions: read-out: Activity
[8] = Growth inhibition of human OVCAR5 cells assessed as cell growth at 10^-5 M after 48 hrs by SRB assay; conditions: OVCAR-5, 48 h, read-out: Activity
SW-620 [9] = assay: Growth inhibition of human SW620 cells assessed as cell growth at 10^-7 M after 48 hrs by SRB assay; conditions: SW-620, 48 h, read-out: Activity
[10] = Growth inhibition of human OVCAR8 cells assessed as cell growth at 10^-7 M after 48 hrs by SRB assay; conditions: OVCAR-8, 48 h, read-out: Activity
PC-3 = assay: Growth inhibition of human PC3 cells assessed as cell growth at 10^-4 M after 48 hrs by SRB assay; conditions: PC-3, 48 h, read-out: Activity
[11] = Cytotoxicity against human HCT15 cells after 48 hrs by SRB assay; conditions: HCT-15, 48 h; how it was run: as §1
[12] = Growth inhibition of human RXF393 cells assessed as cell growth at 10^-4 M after 48 hrs by SRB assay; conditions: RXF 393, 48 h, read-out: Activity
[13] = Growth inhibition of human OVCAR3 cells assessed as cell growth at 10^-4 M after 48 hrs by SRB assay; conditions: OVCAR-3, 48 h, read-out: Activity
[14] = Growth inhibition of human BT549 cells assessed as cell growth at 10^-7 M after 48 hrs by SRB assay; conditions: BT-549, 48 h, read-out: Activity
How it was run: (§2)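 Five-dose NCI panel protocol. Each dose (10^-4 to 10^-8 M, 10-fold steps) was given as 48 h continuous exposure, and protein was measured by SRB staining. Percentage growth at each level is [(Ti−Tz)/(C−Tz)]×100, where Tz is time-zero absorbance and C is untreated control.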

[15] = Growth inhibition of human HOP92 cells assessed as cell growth at 10^-7 M after 48 hrs by SRB assay; conditions: HOP-92, 48 h, read-out: Activity
786-0 [16] = assay: Growth inhibition of human 786-0 cells assessed as cell growth at 10^-8 M after 48 hrs by SRB assay; conditions: 786-0, 48 h, read-out: Activity; how it was run: as §2
[17] = Growth inhibition of human OVCAR5 cells assessed as cell growth at 10^-8 M after 48 hrs by SRB assay; conditions: OVCAR-5, 48 h, read-out: Activity
SR = assay: Cytotoxicity against human SR cells after 48 hrs by SRB assay; how it was run: as §1
MDA-MB-231 [18] = assay: Growth inhibition of human MDA-MB-231 cells assessed as cell growth at 10^-8 M after 48 hrs by SRB assay; conditions: MDA-MB-231, 48 h, read-out: Activity
MDA-MB-435 = assay: Growth inhibition of human MDA-MB-435 cells assessed as cell growth at 10^-6 M after 48 hrs by SRB assay; conditions: MDA-MB-435, 48 h, read-out: Activity
KM12 = assay: Cytotoxicity against human KM12 cells after 48 hrs by SRB assay; conditions: KM12, 48 h; how it was run: as §1
[19] = Growth inhibition of human NCI-ADR-RES cells assessed as cell growth at 10^-4 M after 48 hrs by SRB assay; conditions: read-out: Activity
[20] = Growth inhibition of human SF295 cells assessed as cell growth at 10^-4 M after 48 hrs by SRB assay; conditions: SF-295, 48 h, read-out: Activity
786-0 [21] = assay: Growth inhibition of human 786-0 cells assessed as cell growth at 10^-5 M after 48 hrs by SRB assay; conditions: 786-0, 48 h, read-out: Activity; how it was run: as §2
[22] = Growth inhibition of human NCI-ADR-RES cells assessed as cell growth at 10^-5 M after 48 hrs by SRB assay; conditions: read-out: Activity
SW-620 [23] = assay: Growth inhibition of human SW620 cells assessed as cell growth at 10^-8 M after 48 hrs by SRB assay; conditions: SW-620, 48 h, read-out: Activity
[24] = read-out: LC50 (the source's name)
[25] = read-out: pLC50 (the source's name) (converted)

SMILES: Cc1ccc(-c2nc3ccc(Cl)cc3c(=O)n2/N=C/c2ccccc2)cc1
- GI50 (LOX IMVI; read-out: GI50): 70.1 µM
- CC50 (LOX IMVI; [24]): > 100 µM
- TGI (LOX IMVI; read-out: TGI): > 100 µM
- GI50 (LOX IMVI; read-out: pGI50 (converted)): 70.8 µM
- CC50 (LOX IMVI; [25]): > 100 µM
- TGI (LOX IMVI; read-out: pTGI): > 100 µM
- growth at 10 µM [1]: 34%
- growth at 0.01 µM (SNB-75): 87%
- growth at 100 µM [2]: 56%
- GI50 ([3]; read-out: GI50): 4.15 µM
- CC50 [3, 24]: > 100 µM
- TGI ([3]; read-out: TGI): > 100 µM
- GI50 ([3]; read-out: pGI50 (converted)): 4.17 µM
- CC50 [3, 25]: > 100 µM
- TGI ([3]; read-out: pTGI): > 100 µM
- growth at 0.1 µM (SN12C): 92%
- growth at 10 µM [4]: 73%
- growth at 10 µM (IGROV-1): 34%
- growth at 0.1 µM (MDA-MB-231 [5]): 99%
- GI50 (SW-620 [6]; read-out: GI50): > 100 µM
- CC50 (SW-620 [6]; [24]): > 100 µM
- TGI (SW-620 [6]; read-out: TGI): > 100 µM
- GI50 (SW-620 [6]; read-out: pGI50 (converted)): > 100 µM
- CC50 (SW-620 [6]; [25]): > 100 µM
- TGI (SW-620 [6]; read-out: pTGI): > 100 µM
- growth at 0.1 µM [7]: 95%
- growth at 10 µM [8]: 74%
- growth at 0.1 µM (SW-620 [9]): 93%
- growth at 0.1 µM [10]: 100%
- growth at 100 µM (PC-3): 49%
- GI50 ([11]; read-out: GI50): > 100 µM
- CC50 [11, 24]: > 100 µM
- TGI ([11]; read-out: TGI): > 100 µM
- GI50 ([11]; read-out: pGI50 (converted)): > 100 µM
- CC50 [11, 25]: > 100 µM
- TGI ([11]; read-out: pTGI): > 100 µM
- growth at 100 µM [12]: 19%
- growth at 100 µM [13]: 15%
- growth at 0.1 µM [14]: 94%
- growth at 0.1 µM [15]: 89%
- growth at 0.01 µM (786-0 [16]): 90%
- growth at 0.01 µM [17]: 96%
- GI50 (SR; read-out: GI50): > 100 µM
- CC50 (SR; [24]): > 100 µM
- TGI (SR; read-out: TGI): > 100 µM
- GI50 (SR; read-out: pGI50 (converted)): > 100 µM
- CC50 (SR; [25]): > 100 µM
- TGI (SR; read-out: pTGI): > 100 µM
- growth at 0.01 µM (MDA-MB-231 [18]): 108%
- growth at 1 µM (MDA-MB-435): 87%
- GI50 (KM12; read-out: GI50): > 100 µM
- CC50 (KM12; [24]): > 100 µM
- TGI (KM12; read-out: TGI): > 100 µM
- GI50 (KM12; read-out: pGI50 (converted)): > 100 µM
- CC50 (KM12; [25]): > 100 µM
- TGI (KM12; read-out: pTGI): > 100 µM
- growth at 100 µM [19]: 36%
- growth at 100 µM [20]: 18%
- growth at 10 µM (786-0 [21]): 18%
- growth at 10 µM [22]: 48%
- growth at 0.01 µM (SW-620 [23]): 96%
